# Test results as given in ChEMBL document CHEMBL2169822, “Discovery and optimization of 1,3,4-trisubstituted-pyrazolone derivatives as novel, potent, and nonsteroidal farnesoid X receptor (FXR) selective antagonists” (J Med Chem, 2012).
# Calls of active or inactive are those of the source. The rule behind the calls is not given here.
# What was measured:
# [1] = Agonist activity at GST tagged human recombinant FXRalphaLBD expressed in Escherichia coli BL21 cells assessed as SRC-1 co-activator association at 40 uM after 30 mins by HTRF assay; format: functional
# Procedure, shortened: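 HTRF coactivator recruitment: 10 nM GST-human FXRαLBD (residues 238–473, E. coli BL21(DE3)), 0.83 nM anti-GST-Eu cryptate, 100 nM biotin-SRC1 peptide, 41.75 nM SA/XL665. Buffer was 50 mM Hepes pH 7.0, 125 mM KF, 0.125% CHAPS, 0.05% dry milk. Compound alone or with CDCA, 30 min at room temperature. Signal was 1000×(668/620 nm). Primary screen at 40 μM; IC50 as mean ± SE, three experiments.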
# [2] = target: T1, Retinoic acid receptor RXR-alpha (Homo sapiens) (UniProt P19793); assay: Agonist activity at recombinant RXRalphaLBD expressed in HEK293T cells co-expressing GAL4 DBD at 20 uM by transactivation assay; format: functional, cell-based; details: HEK-293T
# T1 sequence (whole entry): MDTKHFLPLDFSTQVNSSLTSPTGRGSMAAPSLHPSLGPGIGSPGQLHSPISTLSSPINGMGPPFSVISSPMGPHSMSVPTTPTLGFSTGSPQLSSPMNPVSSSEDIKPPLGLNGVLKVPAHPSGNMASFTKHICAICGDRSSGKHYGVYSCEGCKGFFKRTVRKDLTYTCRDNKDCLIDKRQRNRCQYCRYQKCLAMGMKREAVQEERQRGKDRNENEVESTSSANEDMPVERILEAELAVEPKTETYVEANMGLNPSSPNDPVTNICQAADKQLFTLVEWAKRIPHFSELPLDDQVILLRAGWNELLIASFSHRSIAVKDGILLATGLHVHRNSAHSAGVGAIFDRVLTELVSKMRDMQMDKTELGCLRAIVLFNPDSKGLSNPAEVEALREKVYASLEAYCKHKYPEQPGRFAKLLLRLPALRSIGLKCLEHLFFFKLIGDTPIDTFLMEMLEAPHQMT
# Procedure, shortened: (§1)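 One-hybrid assay in HEK293T cells cotransfected with a Gal4 DBD–NR-LBD fusion (RXRα, LXRα, GR, PR, PPARδ or PPARγ) plus UAS-TK-Luc reporter. Compound was 20 μM, given alone or with agonist: 9cRA 0.1 μM (RXRα), TO901317 0.5 μM (LXRα), dexamethasone 50 nM (GR), progesterone 100 nM (PR), GW1516 10 μM (PPARδ), rosiglitazone 10 μM (PPARγ). Luciferase read-out; three independent experiments.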
# [3] = species on record: Homo sapiens; assay: Ratio of Z-guggulsterone IC50 to compound IC50 for GST-tagged human recombinant FXRalphaLBD
# [4] = target: T2, Bile acid receptor (Homo sapiens) (UniProt Q96RI1); assay: Antagonist activity at human FXR in human HepG2 cells assessed as reduction in triglyceride level after 24 hrs; format: functional, cell-based
# T2 sequence (whole entry): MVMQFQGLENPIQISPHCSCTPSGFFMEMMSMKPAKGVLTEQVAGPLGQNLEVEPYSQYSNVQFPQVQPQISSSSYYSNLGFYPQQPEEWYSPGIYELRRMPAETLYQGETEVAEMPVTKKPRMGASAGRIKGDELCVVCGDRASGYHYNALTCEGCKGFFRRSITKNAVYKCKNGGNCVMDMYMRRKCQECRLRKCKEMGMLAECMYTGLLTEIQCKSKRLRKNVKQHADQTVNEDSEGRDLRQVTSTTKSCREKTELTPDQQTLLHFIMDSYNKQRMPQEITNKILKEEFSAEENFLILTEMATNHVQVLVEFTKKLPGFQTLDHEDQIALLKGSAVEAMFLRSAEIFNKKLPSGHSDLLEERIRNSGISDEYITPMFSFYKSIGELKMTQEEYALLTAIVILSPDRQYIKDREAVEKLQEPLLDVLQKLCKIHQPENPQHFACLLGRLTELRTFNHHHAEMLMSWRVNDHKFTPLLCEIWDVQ
# Procedure, shortened: (§2)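 HepG2 cells were serum-starved overnight in FBS-free DMEM, then given DMSO or compound for 24 h in serum-free DMEM. Cells were lysed in RIPA buffer, sonicated on ice and centrifuged at 12000 rpm, 4 °C. Triglyceride and total cholesterol in the cleared lysate were measured by kits, with total protein by BCA. At least three experiments.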
# [5] = target: T2, Bile acid receptor (Homo sapiens); assay: Antagonist activity at human FXR in human HepG2 cells assessed as reduction in triglyceride level at 10 uM after 24 hrs; format: functional, cell-based; procedure, shortened: as §2
# [6] = target: T3, Progesterone receptor (Homo sapiens) (UniProt P06401); assay: Antagonist activity at recombinant PR LBD expressed in HEK293T cells co-expressing GAL4 DBD assessed as inhibition of progesterone-induced transactivation at 20 uM by luciferase reporter gene assay; format: functional, cell-based; details: HEK-293T; procedure, shortened: as §1
# T3 sequence (whole entry): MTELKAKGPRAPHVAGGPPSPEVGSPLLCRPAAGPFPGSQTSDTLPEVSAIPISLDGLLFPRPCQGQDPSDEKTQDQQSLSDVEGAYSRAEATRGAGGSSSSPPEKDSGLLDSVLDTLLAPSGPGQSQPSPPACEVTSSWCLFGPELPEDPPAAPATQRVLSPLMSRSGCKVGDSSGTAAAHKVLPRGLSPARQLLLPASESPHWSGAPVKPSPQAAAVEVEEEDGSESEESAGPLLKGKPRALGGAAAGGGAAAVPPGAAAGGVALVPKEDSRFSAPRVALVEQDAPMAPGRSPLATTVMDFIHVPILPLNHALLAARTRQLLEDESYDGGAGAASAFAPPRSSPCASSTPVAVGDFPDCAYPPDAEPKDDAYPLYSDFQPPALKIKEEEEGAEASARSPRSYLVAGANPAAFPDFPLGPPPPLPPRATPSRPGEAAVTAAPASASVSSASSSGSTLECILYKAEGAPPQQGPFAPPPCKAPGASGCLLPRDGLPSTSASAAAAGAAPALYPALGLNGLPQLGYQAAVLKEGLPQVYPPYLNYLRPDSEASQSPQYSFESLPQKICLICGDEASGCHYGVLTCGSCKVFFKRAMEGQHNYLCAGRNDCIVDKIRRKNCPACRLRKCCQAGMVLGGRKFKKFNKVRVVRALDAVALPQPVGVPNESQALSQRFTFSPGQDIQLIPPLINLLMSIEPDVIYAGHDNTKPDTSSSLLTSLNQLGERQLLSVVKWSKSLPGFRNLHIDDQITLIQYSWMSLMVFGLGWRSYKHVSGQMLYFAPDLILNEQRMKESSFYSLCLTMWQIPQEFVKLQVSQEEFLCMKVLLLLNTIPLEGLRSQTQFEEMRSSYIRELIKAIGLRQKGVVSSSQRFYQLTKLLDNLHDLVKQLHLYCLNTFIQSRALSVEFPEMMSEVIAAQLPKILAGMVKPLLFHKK
# [7] = target: T3, Progesterone receptor (Homo sapiens); assay: Agonist activity at recombinant PR-LBD expressed in HEK293T cells co-expressing GAL4 DBD at 20 uM by transactivation assay; format: functional, cell-based; details: HEK-293T; procedure, shortened: as §1
structure (smiles),measurement,setting,value
COc1cc(/C=C2\C(=O)N(c3cccc([N+](=O)[O-])c3)N=C2c2ccccc2)ccc1O,Activity,[1],<5%
same,Activity,[2],inactive
same,Ratio IC50,[3],10
same,inhibition,[4],Dose-dependent effect
same,inhibition,[5],35.2%
same,inhibition,[6],inactive
same,Activity,[7],inactive
